An excerpt weighted towards active compounds, which were near 5.2% of everything screened.
EBNA-1 inhibitor = blocks EBNA-1 binding to DNA; inhibition, % at 14.8 µM; 0.34% of 300,000 active; EBNA-1 DNA binding, fluorescence polarization; in the data active = inhibition above about 28%
HCV core dimer = HCV core protein dimerization inhibition; TR-FRET GST/Flag-core106 dimerization, 1536-well; inhibition, % at 5 µM; 0.33% of 300,000 active;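 active = inhibition above the mean of all tested compounds plus 3 SD, set per screening campaign, cut at about 45% in these data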
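test system = GST/Flag-tagged HCV core106 proteins | probe or stimulus = Eu donor and XL665 acceptor anti-tag antibodies | times = compound-protein-antibody incubation 4 h at 22.5 °C | signal = TR-FRET, excitation 340 nm, emission 617 and 671 nm | measure = percent inhibition of core106 dimerization signal | controls = wells lacking GST-core106 and wells with excess unlabelled core106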
ZTA counter = counter-screen for EBNA-1 inhibitors: inhibitors of Epstein-Barr virus ZTA | 0.15% of 320,000 active | inhibition, % at 11 µM | ZTA-DNA binding, fluorescence polarization; in the data active = inhibition above about 33%
Target sequence (P03206 whole entry, looked up): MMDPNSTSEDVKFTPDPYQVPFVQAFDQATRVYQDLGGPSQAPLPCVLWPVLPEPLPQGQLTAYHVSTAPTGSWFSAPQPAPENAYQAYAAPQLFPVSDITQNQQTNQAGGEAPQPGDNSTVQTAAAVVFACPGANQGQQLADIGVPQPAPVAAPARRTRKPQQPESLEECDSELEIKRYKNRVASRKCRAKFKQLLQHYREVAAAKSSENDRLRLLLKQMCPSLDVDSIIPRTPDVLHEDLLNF
NS3 helicase inh = blocks Hepatitis C virus NS3 helicase unwinding; NS3 helicase DNA unwinding, Cy5 molecular beacon fluorescence; AID 1800; inhibition, % at 10.9 µM; 0.56% of 290,000 active;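 active = inhibition above the mean of all tested compounds plus 3 SD, set per campaign, cut at about 35% in these data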
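Test system: hepatitis C virus NS3 helicase domain fragment enzyme. Also added: annealed dual-labelled DNA beacon duplex, ATP-started. Timing: 60 min unwinding reaction at 25 °C after ATP addition. Technique: Cy5 fluorescence. Measure: % inhibition of unwinding.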
ALR inh = blocks human ALR sulfhydryl oxidase activity. P55789. purified ALR, DTT oxidation, H2O2 HRP-luminol luminescence. inhibition, % (no concentration beside the values). 3.8% of 290,000 active;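 active = mean replicate inhibition above about 79%, with every replicate also reaching it, limit read from the data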
Target sequence (P55789 whole entry, looked up): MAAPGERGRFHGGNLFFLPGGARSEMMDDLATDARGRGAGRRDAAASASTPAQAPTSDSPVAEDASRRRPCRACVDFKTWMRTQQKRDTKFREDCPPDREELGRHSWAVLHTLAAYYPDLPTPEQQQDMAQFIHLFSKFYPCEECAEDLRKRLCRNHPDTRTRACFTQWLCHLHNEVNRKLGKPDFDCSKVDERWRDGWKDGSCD
M18AAP inhibitor = blocks P. falciparum M18 aspartyl aminopeptidase; recombinant PfM18AAP, H-Glu-NHMec fluorogenic cleavage; inhibition, % at 7.35 µM; 1.2% of 290,000 active;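 active = inhibition above the campaign mean inhibition over all tested compounds plus 3 SD, cut at about 28% in these data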
Each line names hits and unclear results; the compound was inactive in the other large screens.

CNc1nc(N)c(C(=O)C(C)(C)C)s1	ALR inh 99
COc1cccc(N2C(=O)CC(Nc3ccc(N4CCOCC4)cc3)C2=O)c1 (stereo not drawn)	ALR inh 98.8, M18AAP inhibitor 29.4
CC(/C=C1\SC(=S)N(NC(=O)c2ccc(C)cc2)C1=O)=C\c1ccccc1	HCV core dimer 67
COc1cc(/C=C2/SC(=S)N(Cc3ccccc3)C2=O)ccc1O	none
Cc1cccnc1NC(=O)C1CCN(S(=O)(=O)c2ccc3c(c2)CCC(=O)N3)CC1	ALR inh 89.8
COc1ccc(/C=C/C(=O)Oc2ccc(/C=N/NC(=O)COc3c(C)cccc3C)cc2)cc1	none (no result: ALR inh)
COC(=O)c1cccc(NC(=O)CSc2nc3cccnc3n2C)c1	ALR inh 98
COc1ccc(NC(=O)c2cc3ccccc3cc2OC)cc1	none
O=S(=O)(Nc1ncccn1)c1ccc(Cl)cc1	none
Cc1c(Cl)c(-c2n[nH]c(=S)n2CC(C)C)nn1C	ALR inh 92.6
O=C(Nc1ccccc1C(=O)N/N=C/c1ccc(F)cc1)c1ccccc1Br	none (no result: ALR inh)
CC(C)c1nc2n[nH]c(N)c2c2c1CSC(C)(C)C2	ALR inh 98
O=C(CN1CCCc2ccccc21)N/N=C/c1ccccc1	none
CN1CCN(C(=O)C2CCC(=O)N(Cc3cccc(C(F)(F)F)c3)C2)CC1 (stereo not drawn)	none
O=C(COC(=O)/C=C/c1ccc(Br)o1)Nc1ccc2[nH]c(=O)[nH]c2c1	HCV core dimer 89.9 (no result: NS3 helicase inh, M18AAP inhibitor)
CC(C)(C)c1ccc(Oc2ccc(N)cn2)cc1	ALR inh 98.1
O=C(CN1CCN(c2ccccc2O)CC1)NCCCc1ccccc1	ALR inh 99
CCCCCOCC1CC(C/C(C)=N/Nc2nc(-c3ccccc3)cs2)C(=O)O1 (stereo not drawn)	ALR inh 96
O=C(Nc1nnc(SCc2ccccn2)s1)C1CC(=O)N(c2ccc(F)cc2)C1 (stereo not drawn)	HCV core dimer 55
O=C(O)/C=C\C(=O)Nc1ccc(N2CCN(c3ccc(F)cc3)CC2)cc1	ALR inh 98.3
COCCCNC(=S)NNC(=S)Nc1cccc(Cl)c1	ALR inh 78
CCN1C/C(=C/c2ccc(OC)c(O)c2)C(=O)/C(=C/c2ccc(OC)c(O)c2)C1	ALR inh 98
CCCNC(=O)c1ccccc1NC(=O)Cc1ccc(OC)c(S(=O)(=O)N2CCOCC2)c1	none (no result: NS3 helicase inh, M18AAP inhibitor)
Cc1cccc(C(=O)N2CCCC(N3CCN(c4ccc(F)cc4)CC3)C2)n1 (stereo not drawn)	ALR inh 99
Cc1cc(C)nc(S/C=C/C(=O)c2ccccc2F)n1	none
Cc1nnc(N2C(=O)C(=O)/C(=C(/O)c3ccc4c(c3)OCCO4)C2c2ccc([N+](=O)[O-])cc2)s1 (stereo not drawn)	HCV core dimer 48.1
CCOC(=O)COc1ccc2c(=O)c(-c3ccccc3OC)coc2c1	HCV core dimer 60.6
CC(=O)c1c(N2CCOCC2)nc2ccc(Cl)cc2c1-c1ccccc1	none
Cc1nnc(N2C(=O)C(O)=C(C(=O)c3ccco3)C2c2ccc(F)cc2)s1 (stereo not drawn)	none
CCOc1ccc(CCNC(=O)CS(=O)Cc2nc(-c3ccc(OC)c(OC)c3)oc2C)cc1OCC (stereo not drawn)	ALR inh 99
O=C(CCN1CCOCC1)Nc1ccc(F)cc1	none
CCC(=NCc1ccccc1)c1c(C(F)(F)F)[nH]n(-c2nc3ccccc3s2)c1=O	none
CCOc1ccc(N2C(=O)c3cccnc3C2Nc2ccc(Cl)cc2)cc1 (stereo not drawn)	none
O=C(CCN1C(=O)C2CCCCC2C1=O)N1CCN(S(=O)(=O)c2c(F)cccc2F)CC1 (stereo not drawn)	none (no result: NS3 helicase inh, M18AAP inhibitor)
O=S(=O)(Nc1ccccc1F)c1ccc(Cl)nc1	none (no result: EBNA-1 inhibitor, HCV core dimer, NS3 helicase inh, ALR inh, M18AAP inhibitor)
CCN=C1SC(C(=O)Nc2cc(Cl)cc(Cl)c2)CC(=O)N1CC (stereo not drawn)	none
O=C(NC(=S)Nc1ccccc1Cl)c1csnn1	none
O=[N+]([O-])c1ccccc1/C=N/n1c(C2CCCCC2)n[nH]c1=S	ALR inh 97
CC1CCC(NC(=O)Cn2cnc3sccc3c2=O)CC1 (stereo not drawn)	none (no result: EBNA-1 inhibitor, HCV core dimer, NS3 helicase inh, M18AAP inhibitor)
CCCC(C)NC(=O)Cc1ccc(Br)cc1 (stereo not drawn)	ALR inh 94.6
COc1cc(/C=C2/SC(=S)N(c3c(C)n(C)n(-c4ccccc4)c3=O)C2=O)ccc1O	ALR inh 89.7, M18AAP inhibitor 32.9
COc1ccc(OC)c(/C=N/NC(=O)CCc2c(C)n[nH]c2C)c1	none (no result: ALR inh)

Bioassay records as filed in PubChem.
